Source: ChEMBL document CHEMBL1126729, “Quinolone antibacterials: synthesis and biological activity of carbon isosteres of the 1-piperazinyl and 3-amino-1-pyrrolidinyl side chains” (J Med Chem, 1993)
pIC50: −log10 of the molar value. In brackets after ≈: the same amount, converted by molar mass.

Key:
Assay type in all cases: functional
[1] = target: DNA gyrase (Escherichia coli, UniProt P0AES4+P0AES6); assay: Inhibition of the gyrase mediated cleavage of supercoiled DNA
[2] = system: Escherichia coli; assay: Antibacterial activity was tested in vitro against Escherichia coli Vogel using standard microtitration techniques
How it was run: (§1)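 Broth microtitration MIC testing against a panel of six Gram-negative and five Gram-positive bacterial strains. Values are given as MIC in μg/mL.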

[3] = system: Escherichia coli; assay: Antibacterial activity was tested in vitro against Escherichia coli H-560 using standard microtitration techniques; how it was run: as §1
[4] = system: Enterobacter cloacae; assay: Antibacterial activity was tested in vitro against Enterococcus cloacae MA-2646 using standard microtitration techniques; how it was run: as §1
[5] = system: Enterococcus faecalis; assay: Antibacterial activity was tested in vitro against Enterococcus faecalis MGH-2 using standard microtitration techniques; how it was run: as §1
[6] = system: Bacteria; assay: Geometric mean of MIC was determined in vitro against gram-positive strains using standard microtitration techniques
How it was run: (§2)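 Per-compound geometric means of the microtitration MICs (μg/mL), calculated separately across the Gram-negative strains and the Gram-positive strains. Pseudomonas aeruginosa is excluded from the Gram-negative mean.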

[7] = Geometric mean of MIC was determined in vitro against gram-negative strains using standard microtitration techniques; how it was run: as §2
[8] = system: Mus musculus; assay: Protective dose in vivo was determined in acute, lethal systemic infections in female Charles River CD-1 mice against Escherichia coli Vogel; details: read-out: PD50
How it was run: (§3)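 Female Charles River CD-1 mice with an acute, lethal systemic infection received a single compound dose at the time of challenge. The median protective dose (PD50, mg/kg) was taken as the read-out.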

[9] = system: Pseudomonas aeruginosa; assay: Antibacterial activity was tested in vitro against Pseudomonas aeruginosa UI-18 using standard microtitration techniques; how it was run: as §1
[10] = system: Providencia rettgeri; assay: Antibacterial activity was tested in vitro against M-1771 strain of Providencia rettgeri using standard microtitration techniques; how it was run: as §1
[11] = system: Staphylococcus aureus; assay: (§4) Antibacterial activity was tested in vitro against Staphylococcus aureus UC-76 using standard microtitration techniques
How it was run: (§5)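 MIC (μg/mL) by standard broth microtitration, as part of a panel of six Gram-negative and five Gram-positive organisms.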

[12] = system: Staphylococcus aureus; assay: Antibacterial activity was tested in vitro against Staphylococcus aureus H-288 using standard microtitration techniques; how it was run: as §1
[13] = system: Streptococcus pyogenes; assay: (§6) Antibacterial activity was tested in vitro against Streptococcus pyogenes C-203 using standard microtitration techniques; how it was run: as §5
[14] = system: Klebsiella pneumoniae; assay: Antibacterial activity was tested in vitro against Klebsiella pneumoniae MGH-2 using standard microtitration technique; how it was run: as §1
[15] = system: Streptococcus pneumoniae; assay: Antibacterial activity was tested in vitro against Streptococcus pneumoniae SV-1 using standard microtitration techniques; how it was run: as §1
[16] = system: Klebsiella pneumoniae; assay: Antibacterial activity was tested in vitro against Klebsiella pneumoniae MGH-2 using standard microtitration techniques; how it was run: as §5
[17] = system: Mus musculus; assay: Protective dose in vivo was determined in acute, lethal systemic infections in female Charles River CD-1 mice against Streptococcus pyogenes C-203; details: read-out: PD50; how it was run: as §3
[18] = system: Mus musculus; assay: Protective dose in vivo was determined in acute, lethal systemic infections in female Charles River CD-1 mice against Escherichia coli Vogel; 6/1.1.; details: read-out: PD50
[19] = system: Mus musculus; assay: Protective dose in vivo was determined in acute, lethal systemic infections in female Charles River CD-1 mice against Streptococcus pyogenes C-203; 50/45.; details: read-out: PD50
[20] = system: Streptococcus pyogenes; assay: as §6; how it was run: as §1; remark: listed apart in the source
[21] = system: Staphylococcus aureus; assay: as §4; how it was run: as §1; remark: listed apart in the source

Compound	pIC50 [1]	MIC [2] [µg/mL]	MIC [3] [µg/mL]	MIC [4] [µg/mL]	MIC [5] [µg/mL]	MIC [6] [µg/mL]	MIC [7] [µg/mL]	ED50 [8] [mg/kg]	MIC [9] [µg/mL]	MIC [10] [µg/mL]	MIC [11] [µg/mL]	MIC [12] [µg/mL]	MIC [13] [µg/mL]	MIC [15] [µg/mL]	MIC [16] [µg/mL]	ED50 [17] [mg/kg]	also measured
O=C(O)c1cn(C2CC2)c2cc(C3CCNCC3)c(F)cc2c1=O	4.94	0.2 (≈ 0.605 µM)	0.2 (≈ 0.605 µM)	0.2 (≈ 0.605 µM)	3.1 (≈ 9.38 µM)	1.8 (≈ 5.45 µM)	0.3 (≈ 0.908 µM)	13.8	1.6 (≈ 4.84 µM)	0.8 (≈ 2.42 µM)	0.8 (≈ 2.42 µM)	6.3 (≈ 19.1 µM)	0.4 (≈ 1.21 µM)	3.1 (≈ 9.38 µM)	–	–	MIC [14]: 0.4 µg/mL (≈ 1.21 µM)
O=C(O)c1cn(C2CC2)c2cc(C3=CCNCC3)c(F)cc2c1=O	5.56	0.025 (≈ 0.0761 µM)	0.013 (≈ 0.0396 µM)	0.025 (≈ 0.0761 µM)	0.8 (≈ 2.44 µM)	0.46 (≈ 1.4 µM)	0.04 (≈ 0.122 µM)	1.7	0.8 (≈ 2.44 µM)	0.1 (≈ 0.305 µM)	0.1 (≈ 0.305 µM)	0.8 (≈ 2.44 µM)	0.4 (≈ 1.22 µM)	0.8 (≈ 2.44 µM)	0.1 (≈ 0.305 µM)	> 100	–
NC1CCN(c2cc3c(cc2F)c(=O)c(C(=O)O)cn3C2CC2)C1 (stereo not given)	5.11	–	–	–	–	0.09 (≈ 0.272 µM)	0.04 (≈ 0.121 µM)	3.4	–	–	–	–	–	–	–	97	–
O=C(O)c1cn(C2CC2)c2cc(N3CCNCC3)c(F)cc2c1=O [CIPROFLOXACIN]	–	–	–	–	–	0.6 (≈ 1.81 µM)	0.05 (≈ 0.151 µM)	1.2	–	–	–	–	–	–	–	> 260	–
O=C(O)c1cn(-c2ccc(F)cc2F)c2nc(C3=CCNCC3)c(F)cc2c1=O	4.90	0.1 (≈ 0.249 µM)	0.1 (≈ 0.249 µM)	0.1 (≈ 0.249 µM)	1.6 (≈ 3.99 µM)	0.53 (≈ 1.32 µM)	0.15 (≈ 0.374 µM)	–	1.6 (≈ 3.99 µM)	0.4 (≈ 0.997 µM)	0.2 (≈ 0.498 µM)	0.8 (≈ 1.99 µM)	0.4 (≈ 0.997 µM)	0.4 (≈ 0.997 µM)	0.2 (≈ 0.498 µM)	–	–
NC1CCN(c2nc3c(cc2F)c(=O)c(C(=O)O)cn3-c2ccc(F)cc2F)C1 (stereo not given) [TOSUFLOXACIN]	5.13	–	–	–	–	0.04 (≈ 0.0989 µM)	0.03 (≈ 0.0742 µM)	0.6	–	–	–	–	–	–	–	5.7	–
O=C(O)c1cn(C2CC2)c2nc(N3CCNCC3)c(F)cc2c1=O	< 4.12	–	–	–	–	1.2 (≈ 3.61 µM)	0.05 (≈ 0.15 µM)	0.7	–	–	–	–	–	–	–	63	–
NC1CCN(c2nc3c(cc2F)c(=O)c(C(=O)O)cn3C2CC2)C1 (stereo not given)	5.04	–	–	–	–	0.1 (≈ 0.301 µM)	0.02 (≈ 0.0602 µM)	2	–	–	–	–	–	–	–	32	–
NC1C=C(c2nc3c(cc2F)c(=O)c(C(=O)O)cn3-c2ccc(F)cc2F)CC1 (stereo not given)	4.80	0.05 (≈ 0.125 µM)	0.025 (≈ 0.0623 µM)	0.05 (≈ 0.125 µM)	0.2 (≈ 0.498 µM)	0.09 (≈ 0.224 µM)	0.07 (≈ 0.174 µM)	–	1.6 (≈ 3.99 µM)	0.2 (≈ 0.498 µM)	0.025 (≈ 0.0623 µM)	0.1 (≈ 0.249 µM)	–	0.1 (≈ 0.249 µM)	0.1 (≈ 0.249 µM)	–	ED50 [18]: 6 mg/kg; ED50 [19]: 50 mg/kg; MIC [20]: 0.1 µg/mL (≈ 0.249 µM)
NC1C=C(c2cc3c(cc2F)c(=O)c(C(=O)O)cn3C2CC2)CC1 (stereo not given)	5.07	0.1 (≈ 0.305 µM)	0.1 (≈ 0.305 µM)	0.1 (≈ 0.305 µM)	0.8 (≈ 2.44 µM)	0.35 (≈ 1.07 µM)	0.13 (≈ 0.396 µM)	5.2	0.8 (≈ 2.44 µM)	0.2 (≈ 0.609 µM)	–	0.8 (≈ 2.44 µM)	0.2 (≈ 0.609 µM)	0.4 (≈ 1.22 µM)	0.2 (≈ 0.609 µM)	–	MIC [21]: 0.1 µg/mL (≈ 0.305 µM)
O=C(O)c1cn(-c2ccc(F)cc2F)c2nc(N3CCNCC3)c(F)cc2c1=O	–	–	–	–	–	0.2 (≈ 0.495 µM)	0.4 (≈ 0.989 µM)	–	–	–	–	–	–	–	–	2.4	–
NC1C=C(c2nc3c(cc2F)c(=O)c(C(=O)O)cn3C2CC2)CC1 (stereo not given)	4.94	0.05 (≈ 0.152 µM)	0.05 (≈ 0.152 µM)	0.05 (≈ 0.152 µM)	0.4 (≈ 1.21 µM)	0.35 (≈ 1.06 µM)	0.07 (≈ 0.213 µM)	1.2	0.8 (≈ 2.43 µM)	0.1 (≈ 0.304 µM)	0.1 (≈ 0.304 µM)	0.8 (≈ 2.43 µM)	0.4 (≈ 1.21 µM)	0.4 (≈ 1.21 µM)	0.1 (≈ 0.304 µM)	50	–
O=C(O)c1cn(C2CC2)c2nc(C3=CCNCC3)c(F)cc2c1=O	4.94	0.013 (≈ 0.0395 µM)	0.013 (≈ 0.0395 µM)	0.025 (≈ 0.0759 µM)	0.8 (≈ 2.43 µM)	0.6 (≈ 1.82 µM)	0.03 (≈ 0.0911 µM)	0.5	0.2 (≈ 0.607 µM)	0.05 (≈ 0.152 µM)	0.2 (≈ 0.607 µM)	1.6 (≈ 4.86 µM)	0.4 (≈ 1.21 µM)	0.8 (≈ 2.43 µM)	0.05 (≈ 0.152 µM)	42	–
